Hits are enriched below; roughly 4.5% of the tested compounds scored in any of these assays.
CHO parental Ca: counter-screen for OX1R antagonists: effect in parental CHO cells. parental CHO-K1, ATP-induced calcium, Fluo-8 fluorescence. inhibition, % at 5.6 µM. 330,000 compounds, 0.63% hits. AID 463079;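 active means inhibition above that plate's mean sample inhibition plus 3 SD, cut at about 26% in these data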;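 further: 0% = ATP-challenged DMSO wells and 100% = DMSO wells without ATP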
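Material – parental CHO cells · Reagent – ATP stimulus · Compound – single nominal dose of 5.6 µM per compound · Detection – Fluo-8 fluorescence · Read-out basis – percent inhibition of calcium signal · Controls – ATP-challenged DMSO wells low, unchallenged DMSO wells high · Repeats – no replicates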
GPR7 antagonist: blocks human GPR7 receptor signaling | P48145 | GPR7-expressing cells, fluorescence antagonist assay | inhibition, % at 4.4 µM | 290,000 compounds, 1.1% hits; in the data active means inhibition above about 16%, passing the limit was not always enough;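 further: cells stimulated with the agonist NPW; 0% = agonist with vehicle and 100% = vehicle without agonist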
Target sequence (P48145 whole entry, looked up): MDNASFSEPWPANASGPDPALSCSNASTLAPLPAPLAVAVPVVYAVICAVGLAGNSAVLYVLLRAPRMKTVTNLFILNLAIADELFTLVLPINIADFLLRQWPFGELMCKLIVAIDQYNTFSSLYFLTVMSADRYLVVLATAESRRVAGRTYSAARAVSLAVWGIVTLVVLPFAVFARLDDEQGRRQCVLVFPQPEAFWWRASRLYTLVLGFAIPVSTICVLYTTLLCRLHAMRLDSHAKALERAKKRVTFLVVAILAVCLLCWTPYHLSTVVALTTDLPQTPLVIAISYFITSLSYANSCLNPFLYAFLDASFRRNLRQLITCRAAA
TAAR1 ag: human TAAR1 agonism; Q96RJ0; CHO RD-HGA16 TAAR1, Fluo-8 calcium fluorescence; vehicle wells 0%, saturating PEA agonist 100%; activation, % at 3 µM; 360,000 compounds, 0.99% hits; AID 624467;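 active means activation above the mean activation of all test compounds in the run plus 3 SD, cut at about 38% in these data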
Target sequence (Q96RJ0 whole entry, looked up): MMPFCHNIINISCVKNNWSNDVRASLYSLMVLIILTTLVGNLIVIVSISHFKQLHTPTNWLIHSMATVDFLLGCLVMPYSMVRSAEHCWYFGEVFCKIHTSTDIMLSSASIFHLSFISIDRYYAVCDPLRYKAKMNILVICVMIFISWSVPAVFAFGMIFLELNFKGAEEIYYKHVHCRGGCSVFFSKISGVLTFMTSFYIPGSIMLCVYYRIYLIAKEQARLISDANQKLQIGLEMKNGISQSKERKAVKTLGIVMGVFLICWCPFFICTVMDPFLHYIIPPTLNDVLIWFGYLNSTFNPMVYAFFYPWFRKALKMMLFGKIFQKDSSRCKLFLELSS
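Benchmarks: low control DMSO, high control PEA (EC100); System: CHO RD-HGA16 cells carrying human TAAR1 plus Gα16; Detection: Fluo-8 fluorescence, 5 s baseline then 140 s kinetic read; Schedule: 17-24 h plating, Fluo-8 75 min 37 °C, 30 min RT; Read-out basis: % activation from peak over basal fluorescence ratio, DMSO-to-PEA scaled.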
TAAR1 antag: antagonists of human TAAR1. inhibition, % at 3 µM. AID 624466. CHO RD-HGA16 TAAR1, Fluo-8 calcium fluorescence, antagonist. 360,000 compounds, 1.5% hits;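 active means inhibition above a per-plate cutoff, the mean inhibition of test compounds on that plate plus 3 SD, cut at about 49% in these data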;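 further: 0% = DMSO plus EC80 beta-PEA response and 100% = DMSO alone without agonist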
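Assay system: CHO-derived RD-HGA16 cells stably expressing human TAAR1 plus Gα16. Timing: 140 s kinetic read after compound, 140 s after agonist. Technique: kinetic Fluo-8 calcium fluorescence measurement. Measure: % inhibition of agonist calcium response.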
OX1R antag-1: blocks the human orexin 1 receptor. O43613. OX1R-expressing cells, FRET antagonist read-out. inhibition, % at 6.6 µM. 330,000 compounds, 1.8% hits. AID 485270; in the data active means inhibition mostly above about 38%, no sharp cut-off; inactive means mostly below about 40%;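 further: 0% = agonist challenge alone and 100% = reference antagonist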
OX1R antag-2: antagonists of human orexin 1 receptor; CHO/OX1R cells, Fluo-8 calcium fluorescence, orexin A; inhibition, % at 5 µM; 330,000 compounds, 0.43% hits; AID 434989;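 active means inhibition above its plate's threshold, mean inhibition of all tested compounds on the plate plus 3 SD, cut at about 37% in these data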;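 further: 0% = orexin A challenge wells and 100% = SB-334867-A antagonist wells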
GPR7 antag conf: human GPR7 antagonism, confirmation assay; 2,400 compounds, 52% hits; GPR7-expressing cells, calcium fluorescence antagonist mode; shares compounds with GPR7 antagonist; AID 1952; inhibition, % at 4.4 µM; in the data active means inhibition above about 24%;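 further: stimulated with the GPR7 agonist NPW; 0% = agonist plus vehicle and 100% = vehicle alone without agonist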
MCHR1 antagonist: counter-screen for GPR7 antagonists: antagonists of human MCHR1. 2,400 compounds, 62% hits. MCHR1-expressing cells, fluorescence antagonist assay. inhibition, % at 4.4 µM. AID 2148. shares compounds with GPR7 antagonist; in the data active means inhibition above about 22%;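 further: 0% = vehicle with agonist and 100% = vehicle without agonist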
OX1R Fluo8 conf: OX1R (human) antagonism, confirmed | shares compounds with OX1R antag-2 | CHO/OX1R cells, orexin A calcium Fluo-8 fluorescence | inhibition, % at 5 µM | 1,100 compounds, 38% hits; in the data active means inhibition above about 29%;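 further: 0% = agonist challenge alone and 100% = reference antagonist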
CHO Ca triplic: counter-screen for OX1R antagonists: effect in parental CHO cells; inhibition, % at 5.6 µM; AID 492965; 1,100 compounds, 9.3% hits; parental CHO-K1, ATP-induced calcium, Fluo-8 fluorescence; shares compounds with OX1R antag-2;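 active means inhibition above a per-plate limit, the mean inhibition of that plate's test compounds plus 3 SD, cut at about 25% in these data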;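 further: 0% = ATP challenge with DMSO and 100% = DMSO without ATP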
TAAR1 ag confirm: human TAAR1 agonism, confirmed; AID 651783; CHO RD-HGA16 TAAR1, Fluo-8 calcium fluorescence; scaled: DMSO 0%, maximal phenethylamine 100%; shares compounds with TAAR1 ag; 2,400 compounds, 82% hits; activation, % at 3 µM;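 active means activation above a cutoff set at the run's mean compound activation plus 3 SD, cut at about 39% in these data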
Ga16 nonsel ag: counter-screen for TAAR1 agonists: nonselective agonists in parental cells | shares compounds with TAAR1 ag | 2,400 compounds, 50% hits | CHO-Ga16 parental, Fluo-8 calcium fluorescence; normalized to maximal ATP response, DMSO zero | activation, % at 3 µM;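 active means activation above the run cutoff, the mean activation over all tested wells plus 3 SD, cut at about 12% in these data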;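 further: 0% = DMSO wells and 100% = maximal ATP response on the peak over basal ratio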
TAAR1 desens: counter-screen for human TAAR1 agonists: agonists that desensitize TAAR1; shares compounds with TAAR1 ag; CHO RD-HGA16 hTAAR1, Fluo-8 calcium, beta-PEA response inhibition; inhibition, % at 3 µM; 2,400 compounds, 46% hits;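 active means inhibition above the run cutoff, the mean inhibition of all test compounds plus 3 SD, cut at about 49% in these data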;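 further: beta-PEA stimulus applied at its EC80; loss of beta-PEA calcium signal after compound pretreatment read as receptor desensitization; 0% = DMSO with beta-PEA at EC80 and 100% = DMSO alone without agonist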
Ga16 antag count: counter-screen for TAAR1 agonists: nonselective Ga16 antagonists; 2,400 compounds, 39% hits; AID 651952; CHO-Ga16 ATP-induced calcium, Fluo-8 fluorescence; shares compounds with TAAR1 ag; inhibition, % at 3 µM;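 active means inhibition above the plate's mean compound inhibition plus 3 SD, computed per plate, cut at about 22% in these data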;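 further: 0% = EC80 ATP with DMSO and 100% = DMSO wells without ATP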
* hit, by the source's call; . = no result given.

SMILES	CHO parental Ca	GPR7 antagonist	TAAR1 ag	TAAR1 antag	OX1R antag-1	OX1R antag-2	OX1R Fluo8 conf	CHO Ca triplic	others
O=C1c2cccc3cccc(c23)C(=O)N1Cc1ccccn1	.	.	0.1	4.3	.	.	.	.
COc1ccc(C)cc1NC(=O)CSc1nnc(COc2ccccc2)n1Cc1ccco1	14.3	2.9	4.0	0.7	23.3	42.7	-17.0	-13.7
O=C1C=C(c2ccc(OC(F)(F)F)cc2)C[C@@H](c2ccc(Cl)cc2)C1	-24.0	.	5.0	11.3	4.5	-18.1	.	.
O=C(/C=C/c1ccc(S(=O)(=O)NCc2ccco2)cc1)NCc1cccc(Cl)c1	18.8	5.3	2.8	11.4	42.6	53.7*	17.0	2.6
CC(C)(C)c1ccc(S(=O)(=O)NC(=O)C2(C)CCN2C(=O)C2(c3ccccc3)CC2)cc1 (stereo unspecified)	.	.	15.0	-18.0	.	.	.	.
Cc1cc(-c2ccccc2)n[nH]1	-19.6	9.7	0.8	0.0	21.4	-0.8	.	.
Cc1ccc(NC(=O)C2=C(c3ccccc3)S(=O)(=O)CCS2(=O)=O)cc1	21.5	33.9*	6.3	17.8	24.5	35.1	42.9*	22.2
CCN(CC)c1nc2c(c(=O)n(C)c(=O)n2C)n1CCCc1ccccc1	-6.7	2.9	24.9	-7.5	7.3	-27.6	.	.
CC(C)(C)c1cc(C(=O)CCN2CCOCC2)cc(C(C)(C)C)c1O	21.8	29.1	4.0	17.6	1.8	36.8	-3.4	-18.7
CCCN1C(=O)/C(=C/C=C2\N(CC)c3ccccc3C2(C)C)SC1=S	18.8	8.5	25.8	23.0	3.8	36.7	55.5*	51.9*
COc1ccc(-c2cn[nH]c2-c2ccc(OCC(=O)NN)cc2O)cc1OC	-19.2	-23.8	4.7	-8.4	-0.8	-17.4	.	.
CC(C)Cn1c(/C=C/c2ccccc2)nc2ccccc21	-41.9	-11.0	2.2	-28.6	35.0	-33.8	.	.
C[C@H](O)Cc1cc2ccccc2c(=O)o1	-3.6	.	7.2	-1.8	3.1	-2.7	.	.
CCN(C(=O)Cc1c(C(=O)O)n(CC)c2ccccc12)c1cccc(C(F)(F)F)c1	-7.6	0.6	5.7	-3.9	-0.7	2.8	.	.
CCOC(=O)c1ccc(NC(=S)N2CCSC2c2ccc(Cl)cc2)cc1 (stereo unspecified)	28.1	0.0	122.6*	105.2*	3.0	40.5	90.6*	73.5*	TAAR1 ag confirm=136.5*;Ga16 nonsel ag=93.7*;TAAR1 desens=105.9*;Ga16 antag count=79.6*
COc1ccc(C2=NCC(CSc3nnc(-c4ccc5c(c4)OCO5)o3)S2)cc1 (stereo unspecified)	15.1	-0.9	8.0	50.3*	13.8	47.0*	12.1	-1.4
Nc1nnc(SCC(=O)OCC(=O)Nc2ccc(Br)cc2F)s1	-5.3	-14.8	11.4	-4.3	1.6	7.9	.	.
COc1ccc(CNC(=O)COC(=O)[C@H](Cc2c[nH]c3ccccc23)NC(=O)c2cccs2)cc1	12.0	1.4	4.1	6.8	13.3	48.8*	59.6*	10.4
Cc1n[nH]c(C)c1N1C(=O)c2cccc3c(N4CCCCCC4)ccc(c23)C1=O	75.8*	51.6*	148.0*	82.2*	14.3	90.2*	.	.	GPR7 antag conf=40.5*;MCHR1 antagonist=56.4*;TAAR1 ag confirm=87.7*;Ga16 nonsel ag=119.1*;TAAR1 desens=74.5*;Ga16 antag count=82.3*
O=C(NCc1nc(-c2ccc(C(F)(F)F)cc2)no1)Nc1cc(Cl)cc(Cl)c1	7.0	-7.8	8.1	24.9	8.2	24.3	3.1	47.8*
O=C(Nc1nnc(-c2ccccc2Cl)o1)c1nc2ccccc2s1	19.6	-4.0	134.0*	73.7*	-1.0	31.4	5.7	0.8	TAAR1 ag confirm=113.1*;Ga16 nonsel ag=81.1*;TAAR1 desens=63.8*;Ga16 antag count=36.1*
CC(NCC(=O)NC(=O)NCCC1=CCCCC1)c1ccc(S(N)(=O)=O)cc1 (stereo unspecified)	.	.	23.4	-3.0	.	.	.	.
Nc1nnc(SCc2nc3scc(-c4ccccc4)c3c(=O)[nH]2)s1	7.8	-10.8	13.9	-5.4	11.1	26.5	10.0	22.2
CC(C)C[C@H](NC(=O)c1ccco1)C(=O)N1CCC[C@H]1C(=O)NCc1ccccc1	.	.	6.3	-17.0	.	.	.	.
Cn1nccc1C(=O)OCC(=O)Nc1cccc(Cl)c1	-5.9	.	2.2	-11.2	0.4	-20.6	.	.
SMILES	CHO parental Ca	GPR7 antagonist	TAAR1 ag	TAAR1 antag	OX1R antag-1	OX1R antag-2	OX1R Fluo8 conf	CHO Ca triplic	others
COc1ccc(CC(=O)N2CCc3ccccc32)cc1	-10.2	4.3	6.2	-22.5	25.6	-11.8	.	.
CC1=Nc2ccccc2/C1=C\c1nc(-c2ccc(C(F)(F)F)cc2)oc1O	20.7	10.5	18.3	40.1	9.4	40.1*	50.7*	54.1*
COC(=O)Cc1nnn2c1[C@@H](C)[C@@H](c1ccccc1Br)O[C@@H](C)C2	.	.	8.6	-4.3	.	.	.	.
COc1ccc(NC(=O)C(c2ccc(C#N)cc2)n2c(=O)c(-c3cc4ccccc4[nH]3)nc3ccccc32)cc1 (stereo unspecified)	.	.	2.1	-12.8	.	.	.	.
c1ccc(Nc2nc(NCc3ccco3)c3ccccc3n2)cc1	18.4	-8.7	55.6*	41.3	16.4	31.1	15.2	15.5	TAAR1 ag confirm=84.4*;Ga16 nonsel ag=8.1;TAAR1 desens=85.3*;Ga16 antag count=29.3*
CCOC(=O)c1ccc(NC(=S)N2CCN(C)CC2)cc1	-8.3	-12.9	3.5	0.1	8.9	-17.5	.	.
CCCCCCC[C@@H](C/C=C/CCC(=O)O)OC	-3.4	.	0.1	-5.8	9.6	-10.6	.	.
COc1ccc(CCNC(=O)c2cc3c(=O)n4ccccc4nc3n(CC3CCCO3)c2=N)cc1 (stereo unspecified)	.	.	0.2	-15.1	.	.	.	.
Cc1cc(N2CCCCC2)nc(NCc2ccccc2)n1	7.9	84.1*	99.5*	64.1*	14.1	-10.4	.	.	GPR7 antag conf=73.4*;MCHR1 antagonist=88.9*;TAAR1 ag confirm=73.4*;Ga16 nonsel ag=38.0*;TAAR1 desens=70.9*;Ga16 antag count=49.6*
